Assay results reported in ChEMBL document CHEMBL1153955, “Indolylarylsulfones bearing natural and unnatural amino acids. Discovery of potent inhibitors of HIV-1 non-nucleoside wild type and resistant mutant strains reverse transcriptase and coxsackie B4 virus” (J Med Chem, 2009).

Legend:
[1] = system: Influenza A virus; test: Antiviral activity against influenza H1N1 virus in MDCK cells assessed as reduction of virus-induced cytopathicity by MTS method; assay type: functional, organism-based; conditions: Influenza A virus, H1N1, MDCK
[2] = system: Human alphaherpesvirus 1; test: Antiviral activity against HSV1 KOS in human HEL cells assessed as protection against virus-induced cytopathicity; assay type: functional, organism-based; conditions: Human alphaherpesvirus 1, KOS
[3] = system: Felid alphaherpesvirus 1; test: Antiviral activity against Feline herpesvirus in feline […] cells assessed as inhibition of virus-induced cytopathicity; assay type: functional, organism-based
[4] = system: Human respirovirus 3; test: Antiviral activity against Parainfluenza virus type 3 in african green monkey Vero cells assessed as protection against virus-induced cytopathicity; assay type: functional, organism-based; conditions: Human respirovirus 3, Vero
In short: (§1)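 Confluent cell monolayers inoculated with 100 CCID₅₀ virus. After 1-2 h adsorption, residual virus removed and cultures incubated with varying compound concentrations. Cytopathicity scored once it reached completion in untreated infected controls. EC₅₀ = dose reducing virus-induced cytopathogenicity by 50%.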

[5] = system: Vaccinia virus; test: Antiviral activity against Vaccinia virus Lederle in human HEL cells assessed as protection against virus-induced cytopathicity; assay type: functional, organism-based; conditions: Orthopoxvirus vaccinia
[6] = system: Vesicular stomatitis virus; test: Antiviral activity against VSV in human HEL cells assessed as protection against virus-induced cytopathicity; assay type: functional, organism-based
[7] = system: Punta Toro virus; test: Antiviral activity against Punta Toro virus in african green monkey Vero cells assessed as protection against virus-induced cytopathicity; assay type: functional, organism-based; in short: as §1
[8] = system: Human immunodeficiency virus 2; test: Antiviral activity against HIV2 ROD in human CEM cells assessed as protection against virus-induced cytopathicity after 4 days; assay type: functional, organism-based; conditions: Human immunodeficiency virus 2, ROD, CCRF-CEM, 96 h
In short: (§2)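 CEM cells (~3 × 10⁵ cells/mL) infected with ~100 CCID₅₀ per mL of HIV-1 (IIIB) or HIV-2 (ROD), then seeded into wells containing compound dilutions. After 4 days at 37 °C, syncytium (giant cell) formation was examined microscopically. EC₅₀ = concentration protecting CEM cells from HIV cytopathicity by 50%.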

[9] = system: Feline coronavirus; test: Antiviral activity against Feline coronavirus in feline […] cells assessed as inhibition of virus-induced cytopathicity; assay type: functional, organism-based; conditions: Alphacoronavirus 1
[10] = Cytotoxicity against feline CRFK cells by MTS assay; assay type: cell-based, Felis catus; conditions: cat
[11] = target: Human immunodeficiency virus type 1 reverse transcriptase (Human immunodeficiency virus 1, UniProt Q72547, L100I); test: Inhibition of HIV1 reverse transcriptase p66/p51 L100I mutant; conditions: read-out: IC50
In short: (§3)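 Substrate was 0.5 µg poly(rA)/oligo(dT) 10:1 (0.3 µM 3′-OH ends) with 10 µM [³H]dTTP, at 37 °C. Acid-precipitable radioactivity was counted on GF/C filters after TCA washes.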

[12] = system: CCRF-CEM; test: Antiproliferative activity against human CEM cells after 3 days; assay type: cell-based; conditions: 72 h
In short: (§4)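 Cells seeded at 5 × 10⁴ to 7.5 × 10⁴ cells/200 µL with or without serial compound dilutions; incubated at 37 °C for 2 days (L1210) or 3 days (Molt4/C8, CEM). Cell numbers counted with a Coulter counter. CC₅₀ = concentration reducing proliferation by 50% versus untreated controls, read from plots of cell number (% of control) against concentration. Means of at least two independent experiments.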

[13] = system: Vesicular stomatitis virus; test: Antiviral activity against VSV in human HeLa cells assessed as protection against virus-induced cytopathicity; assay type: functional, organism-based
[14] = system: Mammalian orthoreovirus 1; test: Antiviral activity against Reovirus 1 in african green monkey Vero cells assessed as protection against virus-induced cytopathicity; assay type: functional, organism-based; conditions: Mammalian orthoreovirus 1, Vero; in short: as §1
[15] = Cytotoxicity against human HeLa cells assessed as drug level causing microscopically detectable alteration of normal cell morphology after 3 days; assay type: cell-based
In short: (§5)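 Serial compound dilutions added to confluent HeLa or Vero monolayers. MCC = minimum concentration causing microscopically detectable alteration of cell morphology after 3 days of incubation.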

[16] = Cytotoxicity against MDCK cells assessed as drug level causing microscopically detectable alteration of normal cell morphology; assay type: cell-based, Canis lupus familiaris; conditions: dog
[17] = system: Influenza A virus; test: Antiviral activity against influenza H1N1 virus in MDCK cells assessed as reduction of virus-induced cytopathicity by visual cytopathic effect scoring method; assay type: functional, organism-based
[18] = system: Influenza A virus H3N2; test: Antiviral activity against influenza H3N2 virus in MDCK cells assessed as reduction of virus-induced cytopathicity by visual cytopathic effect scoring method; assay type: functional, organism-based
[19] = Cytotoxicity against human HEL cells assessed as drug level causing microscopically detectable alteration of normal cell morphology after 3 days; assay type: cell-based
[20] = system: Influenza B virus; test: Antiviral activity against influenza B virus in MDCK cells assessed as reduction of virus-induced cytopathicity by MTS method; assay type: functional, organism-based
[21] = system: Coxsackievirus B4; test: Antiviral activity against Coxsackievirus B4 in human HeLa cells assessed as protection against virus-induced cytopathicity; assay type: functional, organism-based; conditions: Enterovirus B; in short: as §1
[22] = target: Human immunodeficiency virus type 1 reverse transcriptase (Human immunodeficiency virus 1, UniProt Q72547); test: Inhibition of HIV1 reverse transcriptase p66/p51; conditions: read-out: IC50
[23] = system: Influenza A virus H3N2; test: Antiviral activity against influenza H3N2 virus in MDCK cells assessed as reduction of virus-induced cytopathicity by MTS method; assay type: functional, organism-based
[24] = system: Human immunodeficiency virus 1; test: Antiviral activity against HIV1 3B in human CEM cells assessed as protection against virus-induced cytopathicity after 4 days; assay type: functional, organism-based; conditions: Human immunodeficiency virus 1, 3B, CCRF-CEM, 96 h; in short: as §2
[25] = target: Human immunodeficiency virus type 1 reverse transcriptase (Human immunodeficiency virus 1, UniProt Q72547, Y181I); test: Inhibition of HIV1 reverse transcriptase p66/p51 Y181I mutant; conditions: read-out: IC50; in short: as §3
[26] = system: Respiratory syncytial virus; test: Antiviral activity against RSV Long in human HeLa cells assessed as protection against virus-induced cytopathicity; assay type: functional, organism-based; in short: as §1
[27] = system: Coxsackievirus B4; test: Antiviral activity against Coxsackievirus B4 in african green monkey Vero cells assessed as protection against virus-induced cytopathicity; assay type: functional, organism-based; conditions: Enterovirus B; in short: as §1
[28] = system: Human alphaherpesvirus 1; test: Antiviral activity against thymidine kinase deficient and acyclovir resistant HSV1 KOS in human HEL cells assessed as protection against virus-induced cytopathicity; assay type: functional, organism-based; conditions: Human alphaherpesvirus 1, KOS
[29] = system: Human alphaherpesvirus 2; test: Antiviral activity against HSV2 G in human HEL cells assessed as protection against virus-induced cytopathicity; assay type: functional, organism-based; conditions: Human alphaherpesvirus 2, strain G; in short: as §1
[30] = system: Sindbis virus; test: Antiviral activity against Sindbis virus in african green monkey Vero cells assessed as protection against virus-induced cytopathicity; assay type: functional, organism-based; in short: as §1
[31] = Cytotoxicity against MDCK cells by MTS assay; assay type: cell-based, Canis lupus familiaris; conditions: dog
[32] = Cytotoxicity against african green monkey Vero cells assessed as drug level causing microscopically detectable alteration of normal cell morphology after 3 days; assay type: cell-based; conditions: chlorocebus sabaeus; in short: as §5
[33] = target: Human immunodeficiency virus type 1 reverse transcriptase (Human immunodeficiency virus 1, UniProt Q72547, K103N); test: Inhibition of HIV1 reverse transcriptase p66/p51 K103N mutant; conditions: read-out: IC50; in short: as §3
[34] = system: Influenza B virus; test: Antiviral activity against influenza B virus in MDCK cells assessed as reduction of virus-induced cytopathicity by visual cytopathic effect scoring method; assay type: functional, organism-based
[35] = Antiproliferative activity against human Molt4/C8 cells after 3 days; assay type: cell-based; conditions: MOLT-4, 72 h; in short: as §4
[36] = system: L1210; test: Antiproliferative activity against mouse L1210 cells after 2 days; assay type: cell-based; conditions: L1210, 48 h; in short: as §4
[37] = system: Human immunodeficiency virus 1; test: Antiviral activity against HIV1 with reverse transcriptase K103N mutation in human CEM cells assessed as protection against virus-induced cytopathicity; assay type: functional, organism-based; conditions: Human immunodeficiency virus 1, CCRF-CEM
In short: (§6)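 CEM cells (~3 × 10⁵ cells/mL) were infected with ~100 CCID₅₀ virus per mL and seeded with serial compound dilutions. After 4 days at 37 °C, syncytium (giant cell) formation was scored microscopically. EC₅₀ is the concentration giving 50% protection against virus cytopathicity.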

[38] = system: Human immunodeficiency virus 1; test: Antiviral activity against HIV1 with reverse transcriptase Y181I mutation in human CEM cells assessed as protection against virus-induced cytopathicity; assay type: functional, organism-based; conditions: Human immunodeficiency virus 1, CCRF-CEM; in short: as §6
[39] = system: Human immunodeficiency virus 1; test: Antiviral activity against HIV1 with reverse transcriptase Y188L mutation in human CEM cells assessed as protection against virus-induced cytopathicity; assay type: functional, organism-based; conditions: Human immunodeficiency virus 1, CCRF-CEM; in short: as §6
[40] = system: Human immunodeficiency virus 1; test: Antiviral activity against HIV1 with reverse transcriptase L100I mutation in human CEM cells assessed as protection against virus-induced cytopathicity; assay type: functional, organism-based; conditions: Human immunodeficiency virus 1, CCRF-CEM; in short: as §6
[41] = system: Human immunodeficiency virus 1; test: Antiviral activity against HIV1 with reverse transcriptase Y181C mutation in human CEM cells assessed as protection against virus-induced cytopathicity; assay type: functional, organism-based; conditions: Human immunodeficiency virus 1, CCRF-CEM; in short: as §6

With `Cc1cc(C)cc(S(=O)(=O)c2c(C(N)=O)[nH]c3ccc(Cl)cc23)c1` the EC50 [1] was greater than 100 µM, the EC50 [2] was greater than 100 µM and the EC50 [3] was greater than 100 µM. For the same molecule, the EC50 [4] was greater than 100 µM, the EC50 [5] was greater than 100 µM and the EC50 [6] was greater than 100 µM. For the same molecule, the EC50 [7] was greater than 100 µM, the EC50 [8] was greater than 2 µM and the EC50 [9] was greater than 100 µM. For the same molecule, the CC50 [10] was greater than 100 µM, the IC50 [11] was 0.06 µM and the IC50 [12] was 301 µM. The EC50 [13] was greater than 100 µM, the EC50 [14] was greater than 100 µM and the MCC at 72 h [15] was greater than 100 µM. The MCC [16] was greater than 100 µM, the EC50 [17] was greater than 100 µM and the EC50 [18] was greater than 100 µM. The MCC at 72 h [19] was greater than 100 µM, the EC50 [20] was greater than 100 µM and the EC50 [21] was greater than 100 µM. It also gave an IC50 [22] of 0.0003 µM, an EC50 [23] greater than 100 µM and an EC50 [24] of 0.0011 µM. The IC50 [25] was 0.14 µM, the EC50 [26] was greater than 100 µM and the EC50 [27] was greater than 100 µM. For the same molecule, the EC50 [28] was greater than 100 µM, the EC50 [29] was greater than 100 µM and the EC50 [30] was greater than 100 µM. The CC50 [31] was greater than 100 µM, the MCC at 72 h [32] was greater than 100 µM and the IC50 [33] was 0.003 µM. It also gave an EC50 [34] greater than 100 µM, an IC50 [35] of 20 µM and an IC50 [36] of no less than 500 µM.

`O=C1Nc2ccc(Cl)cc2[C@@](C#CC2CC2)(C(F)(F)F)O1` [EFAVIRENZ] showed an IC50 [37] of 0.13 µM, an IC50 [38] of 0.012 µM and an IC50 [39] of 0.76 µM. It also gave an IC50 [40] of 0.022 µM and an IC50 [41] of 0.16 µM.

In the case of `Cc1ccnc2c1NC(=O)c1cccnc1N2C1CC1` [NEVIRAPINE], the IC50 [37] is reported as 2.9 µM, the IC50 [38] is reported as greater than 10 µM and the IC50 [39] is reported as greater than 10 µM. For the same molecule, the IC50 [40] was 0.06 µM and the IC50 [41] was 11 µM.
